# Reference: ChEMBL document CHEMBL3352626, “Synthesis and biological evaluation of novel oxindole-based RTK inhibitors as anti-cancer agents” (Bioorg Med Chem, 2014)
# The source made the active and inactive calls. The calls are words filed in the database; no cut-off is given here.
# What was measured:
# [1] = target: T1, Mast/stem cell growth factor receptor Kit (Homo sapiens, UniProt P10721); assay: Inhibition of recombinant c-Kit (unknown origin) at 0.1 uM after 1 hr by microfluidic assay
# Outline: (§1)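 Caliper microfluidic mobility-shift assay using recombinant kinases from Carna. Enzyme, substrate, ATP (at Km) and compound reacted for 1 h, then stopped with EDTA. Substrate-to-phosphoproduct conversion read on EZ Reader II. Percent inhibition calculated relative to no-enzyme blanks and full-reaction wells, each containing 2.5% DMSO.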
# [2] = target: Platelet-derived growth factor receptor beta (Homo sapiens) (UniProt P09619); assay: Inhibition of recombinant PDGFRb (unknown origin) at 0.1 uM after 1 hr by microfluidic assay; outline: as §1
# Platelet-derived growth factor receptor beta (Homo sapiens), sequence (P09619 whole entry): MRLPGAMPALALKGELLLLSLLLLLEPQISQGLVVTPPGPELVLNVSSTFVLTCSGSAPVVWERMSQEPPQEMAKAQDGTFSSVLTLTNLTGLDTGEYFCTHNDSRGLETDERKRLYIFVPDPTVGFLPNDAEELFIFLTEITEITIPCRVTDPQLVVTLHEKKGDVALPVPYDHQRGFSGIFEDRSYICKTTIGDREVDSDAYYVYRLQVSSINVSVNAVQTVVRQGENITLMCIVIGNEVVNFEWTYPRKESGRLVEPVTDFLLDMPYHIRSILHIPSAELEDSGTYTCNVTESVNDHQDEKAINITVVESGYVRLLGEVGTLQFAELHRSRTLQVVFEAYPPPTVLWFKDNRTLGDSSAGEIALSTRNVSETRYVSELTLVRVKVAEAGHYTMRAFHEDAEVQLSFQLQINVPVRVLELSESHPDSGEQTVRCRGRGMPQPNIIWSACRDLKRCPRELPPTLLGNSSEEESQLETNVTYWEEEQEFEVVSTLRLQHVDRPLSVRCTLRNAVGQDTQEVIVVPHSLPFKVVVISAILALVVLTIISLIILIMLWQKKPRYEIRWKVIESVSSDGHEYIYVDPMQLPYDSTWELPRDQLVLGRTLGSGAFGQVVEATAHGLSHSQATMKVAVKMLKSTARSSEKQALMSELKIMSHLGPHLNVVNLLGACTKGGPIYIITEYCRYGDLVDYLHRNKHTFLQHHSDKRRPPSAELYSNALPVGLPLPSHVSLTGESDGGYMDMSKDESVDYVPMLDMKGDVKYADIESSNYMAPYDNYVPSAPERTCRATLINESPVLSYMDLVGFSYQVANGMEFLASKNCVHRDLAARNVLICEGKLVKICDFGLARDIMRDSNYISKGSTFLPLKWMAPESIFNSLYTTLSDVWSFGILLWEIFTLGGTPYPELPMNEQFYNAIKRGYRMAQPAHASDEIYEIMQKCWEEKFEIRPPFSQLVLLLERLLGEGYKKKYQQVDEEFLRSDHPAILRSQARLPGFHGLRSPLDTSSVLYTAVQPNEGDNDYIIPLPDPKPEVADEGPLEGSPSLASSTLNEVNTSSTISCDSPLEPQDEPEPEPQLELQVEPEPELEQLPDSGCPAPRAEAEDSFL
# [3] = target: T2, Aurora kinase B (Homo sapiens, UniProt Q96GD4); assay: Inhibition of recombinant Aur B (unknown origin) at 1 uM after 1 hr by microfluidic assay; outline: as §1
# T2 sequence (Q96GD4 whole entry): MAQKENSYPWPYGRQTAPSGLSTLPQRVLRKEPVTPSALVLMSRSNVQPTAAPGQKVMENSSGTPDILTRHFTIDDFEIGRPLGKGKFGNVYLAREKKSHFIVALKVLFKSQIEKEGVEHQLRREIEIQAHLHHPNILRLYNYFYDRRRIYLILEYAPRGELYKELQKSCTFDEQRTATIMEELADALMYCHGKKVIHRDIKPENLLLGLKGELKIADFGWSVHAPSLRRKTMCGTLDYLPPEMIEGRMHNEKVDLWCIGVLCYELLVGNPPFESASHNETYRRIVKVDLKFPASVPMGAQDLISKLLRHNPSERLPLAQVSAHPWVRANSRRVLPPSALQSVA
# [4] = target: Platelet-derived growth factor receptor beta (Homo sapiens) (UniProt P09619); assay: Inhibition of recombinant PDGFRb (unknown origin) at 1 uM after 1 hr by microfluidic assay; outline: as §1
# [5] = target: Vascular endothelial growth factor receptor 2 (Homo sapiens) (UniProt P35968); assay: Inhibition of recombinant KDR (unknown origin) at 10 uM after 1 hr by microfluidic assay; outline: as §1
# Vascular endothelial growth factor receptor 2 (Homo sapiens), sequence (P35968 whole entry): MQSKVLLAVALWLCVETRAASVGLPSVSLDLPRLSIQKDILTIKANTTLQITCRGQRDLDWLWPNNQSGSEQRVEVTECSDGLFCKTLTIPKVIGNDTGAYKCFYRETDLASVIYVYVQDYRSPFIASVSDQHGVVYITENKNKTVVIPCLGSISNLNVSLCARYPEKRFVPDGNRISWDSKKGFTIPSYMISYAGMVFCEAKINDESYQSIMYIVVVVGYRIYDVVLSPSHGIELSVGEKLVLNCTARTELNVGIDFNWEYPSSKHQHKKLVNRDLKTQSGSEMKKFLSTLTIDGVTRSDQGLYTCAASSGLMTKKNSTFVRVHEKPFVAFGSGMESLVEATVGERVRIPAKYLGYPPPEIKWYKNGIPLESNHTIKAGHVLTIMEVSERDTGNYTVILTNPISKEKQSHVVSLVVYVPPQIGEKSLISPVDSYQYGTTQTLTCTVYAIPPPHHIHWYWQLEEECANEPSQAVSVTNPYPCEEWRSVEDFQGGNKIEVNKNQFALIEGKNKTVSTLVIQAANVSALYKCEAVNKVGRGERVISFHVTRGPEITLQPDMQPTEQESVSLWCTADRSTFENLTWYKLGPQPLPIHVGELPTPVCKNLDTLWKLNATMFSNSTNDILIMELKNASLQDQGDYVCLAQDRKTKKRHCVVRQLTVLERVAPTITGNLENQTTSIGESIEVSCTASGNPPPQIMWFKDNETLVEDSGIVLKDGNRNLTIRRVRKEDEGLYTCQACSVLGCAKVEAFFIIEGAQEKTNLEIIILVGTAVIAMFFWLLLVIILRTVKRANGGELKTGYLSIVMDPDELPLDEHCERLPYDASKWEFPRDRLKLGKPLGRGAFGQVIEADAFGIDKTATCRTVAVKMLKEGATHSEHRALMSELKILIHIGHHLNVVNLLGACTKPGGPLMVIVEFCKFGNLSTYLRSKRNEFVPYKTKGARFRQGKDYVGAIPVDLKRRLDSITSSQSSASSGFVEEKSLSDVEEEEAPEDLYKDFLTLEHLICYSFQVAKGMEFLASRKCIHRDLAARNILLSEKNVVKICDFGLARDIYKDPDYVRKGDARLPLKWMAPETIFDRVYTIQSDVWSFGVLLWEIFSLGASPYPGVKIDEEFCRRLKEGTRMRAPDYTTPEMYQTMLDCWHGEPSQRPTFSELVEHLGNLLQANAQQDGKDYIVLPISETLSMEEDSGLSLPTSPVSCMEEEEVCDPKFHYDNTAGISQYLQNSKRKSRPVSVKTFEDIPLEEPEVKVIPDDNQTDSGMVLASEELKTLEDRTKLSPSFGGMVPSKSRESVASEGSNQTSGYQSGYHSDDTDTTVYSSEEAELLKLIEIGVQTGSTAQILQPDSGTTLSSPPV
# [6] = Antiproliferative activity against human SGC7901 cells at 10 uM after 72 hrs by MTS assay; assay type: functional, SGC-7901
# [7] = Antiproliferative activity against rat NRK-52E cells after 72 hrs by MTS assay; assay type: cell-based
# [8] = Antiproliferative activity against human HCC827 cells at 10 uM after 72 hrs by MTS assay; assay type: functional
# [9] = test system: A549; assay: Antiproliferative activity against human A549 cells after 72 hrs by MTS assay; assay type: functional, cell-based; settings: A549, 72 h
# Outline: (§2)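 Cells at 4 × 10^4 cells/ml, seeded and left overnight, then exposed in triplicate to 30, 10, 3, 1, 0.3 and 0.1 µM compound in DMSO for 72 h at 37 °C under 5% CO2. MTS dye added for 4 h and absorbance read at 490 nm. Inhibition = (1 − OD treated/OD DMSO control) × 100. IC50 derived from the dilution series.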
# [10] = Antiproliferative activity against human SGC7901 cells after 72 hrs by MTS assay; assay type: functional, cell-based; settings: SGC-7901, 72 h; outline: as §2
# [11] = test system: U-251; assay: Antiproliferative activity against human U251 cells at 10 uM after 72 hrs by MTS assay; assay type: functional
# Outline: (§3)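 Single-concentration screen. Cells at 4 × 10^4 cells/ml, seeded and incubated overnight, then given 10 µM compound in DMSO for 72 h (37 °C, 5% CO2), with DMSO-only controls. MTS added for 4 h and A490 read. Percent inhibition = (1 − OD490 treated/OD490 control) × 100, from triplicate experiments.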
# [12] = target: Epidermal growth factor receptor (Homo sapiens) (UniProt P00533); assay: Inhibition of recombinant EGFR (unknown origin) at 0.1 uM after 1 hr by microfluidic assay; outline: as §1
# Epidermal growth factor receptor (Homo sapiens), sequence (P00533 whole entry): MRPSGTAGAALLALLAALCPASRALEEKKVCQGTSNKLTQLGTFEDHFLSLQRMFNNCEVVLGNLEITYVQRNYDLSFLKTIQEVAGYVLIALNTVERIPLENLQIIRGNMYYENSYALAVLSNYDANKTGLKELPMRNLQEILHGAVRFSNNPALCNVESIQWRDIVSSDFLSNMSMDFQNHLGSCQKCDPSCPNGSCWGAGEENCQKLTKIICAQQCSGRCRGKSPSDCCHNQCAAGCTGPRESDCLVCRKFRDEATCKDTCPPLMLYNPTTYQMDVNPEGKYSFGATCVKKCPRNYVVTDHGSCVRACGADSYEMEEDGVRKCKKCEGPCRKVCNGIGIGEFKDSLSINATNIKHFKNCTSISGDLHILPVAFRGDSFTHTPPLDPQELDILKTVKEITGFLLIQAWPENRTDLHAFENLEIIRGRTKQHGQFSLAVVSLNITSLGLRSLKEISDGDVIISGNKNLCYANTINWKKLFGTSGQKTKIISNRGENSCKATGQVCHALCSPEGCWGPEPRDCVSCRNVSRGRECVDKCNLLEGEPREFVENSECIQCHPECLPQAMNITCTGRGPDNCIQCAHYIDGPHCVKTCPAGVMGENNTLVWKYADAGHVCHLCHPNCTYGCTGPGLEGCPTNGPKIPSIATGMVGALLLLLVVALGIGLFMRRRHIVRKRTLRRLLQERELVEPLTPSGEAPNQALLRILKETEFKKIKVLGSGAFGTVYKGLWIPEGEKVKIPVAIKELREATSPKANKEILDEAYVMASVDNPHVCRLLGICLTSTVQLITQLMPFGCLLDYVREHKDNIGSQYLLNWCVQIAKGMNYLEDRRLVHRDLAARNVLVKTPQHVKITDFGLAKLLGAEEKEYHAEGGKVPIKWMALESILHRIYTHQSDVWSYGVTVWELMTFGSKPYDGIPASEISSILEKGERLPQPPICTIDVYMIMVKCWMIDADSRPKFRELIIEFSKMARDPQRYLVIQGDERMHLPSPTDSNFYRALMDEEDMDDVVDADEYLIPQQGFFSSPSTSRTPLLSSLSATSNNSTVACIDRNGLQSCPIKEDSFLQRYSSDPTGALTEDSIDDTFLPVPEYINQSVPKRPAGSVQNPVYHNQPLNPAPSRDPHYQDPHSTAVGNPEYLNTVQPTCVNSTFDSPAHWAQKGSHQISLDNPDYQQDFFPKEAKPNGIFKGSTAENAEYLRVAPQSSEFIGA
# [13] = Cell cycle arrest at G1 phase in human PM8910 cells at 3 to 6 uM after 24 hrs by flow cytometry; assay type: functional, cell-based
# Outline: (§4)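 Cells seeded in 60 mm plates, treated for 24 h, washed twice in PBS and fixed in ice-cold 75% ethanol. Stained overnight at 4 °C with PI ([…]) containing RNase 180 U/ml, 0.15% Triton X-100 and polyethylene glycol in 4 mmol/l citrate, pH 7.8. DNA content measured by FACScan flow cytometry against a DMSO group. Mean ± SEM of three independent experiments.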
# [14] = target: Platelet-derived growth factor receptor beta (Homo sapiens) (UniProt P09619); assay: Inhibition of recombinant PDGFRb (unknown origin) at 10 uM after 1 hr by microfluidic assay; outline: as §1
# [15] = test system: NCI-H1975; assay: Antiproliferative activity against human NCI-H1975 cells at 10 uM after 72 hrs by MTS assay; assay type: functional; outline: as §3
# [16] = test system: A549; assay: Cell cycle arrest in human A549 cells assessed as reduction of cells in S phase at 3 to 6 uM after 24 hrs by flow cytometry; assay type: functional, cell-based; outline: as §4
# [17] = Antiproliferative activity against human Bel7402 cells at 10 uM after 72 hrs by MTS assay; assay type: functional, Bel-7402
# [18] = target: T2, Aurora kinase B; assay: Inhibition of recombinant Aur B (unknown origin) after 1 hr by microfluidic assay; outline: as §1
# [19] = target: T2, Aurora kinase B; assay: Inhibition of recombinant Aur B (unknown origin) at 10 uM after 1 hr by microfluidic assay; outline: as §1
# [20] = Cell cycle arrest in human PM8910 cells assessed as reduction of cells in S phase at 3 to 6 uM after 24 hrs by flow cytometry; assay type: functional, cell-based; outline: as §4
# [21] = target: T3, Serine/threonine-protein kinase Sgk1 (Homo sapiens) (UniProt O00141); assay: Inhibition of recombinant SGK1 (unknown origin) at 1 uM after 1 hr by microfluidic assay; outline: as §1
# T3 sequence (whole entry): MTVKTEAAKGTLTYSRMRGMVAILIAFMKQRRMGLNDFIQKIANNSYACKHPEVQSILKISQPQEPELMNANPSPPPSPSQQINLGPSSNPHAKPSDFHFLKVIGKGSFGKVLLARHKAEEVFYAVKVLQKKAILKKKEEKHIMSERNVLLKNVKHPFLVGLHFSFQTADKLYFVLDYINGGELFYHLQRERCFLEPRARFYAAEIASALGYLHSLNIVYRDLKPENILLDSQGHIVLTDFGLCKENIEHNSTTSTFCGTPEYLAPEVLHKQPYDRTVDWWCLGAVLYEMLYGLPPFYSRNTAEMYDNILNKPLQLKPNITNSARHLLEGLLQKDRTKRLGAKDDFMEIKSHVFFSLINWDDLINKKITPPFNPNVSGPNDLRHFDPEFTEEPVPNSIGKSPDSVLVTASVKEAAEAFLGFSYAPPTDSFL
# [22] = target: T1, Mast/stem cell growth factor receptor Kit; assay: Inhibition of recombinant c-Kit (unknown origin) at 10 uM after 1 hr by microfluidic assay; outline: as §1
# [23] = target: T3, Serine/threonine-protein kinase Sgk1 (Homo sapiens); assay: Inhibition of recombinant SGK1 (unknown origin) at 10 uM after 1 hr by microfluidic assay; outline: as §1
# [24] = Antiproliferative activity against human H460 cells after 72 hrs by MTS assay; assay type: functional, cell-based; settings: NCI-H460, 72 h; outline: as §2
# [25] = target: Vascular endothelial growth factor receptor 2 (Homo sapiens) (UniProt P35968); assay: Inhibition of recombinant KDR (unknown origin) at 1 uM after 1 hr by microfluidic assay; outline: as §1
# [26] = Cell cycle arrest in human SGC7901 cells assessed as reduction of cells in S phase at 3 to 6 uM after 24 hrs by flow cytometry; assay type: functional, cell-based; settings: SGC-7901; outline: as §4
# [27] = target: T2, Aurora kinase B; assay: Inhibition of recombinant Aur B (unknown origin) at 0.1 uM after 1 hr by microfluidic assay; outline: as §1
# [28] = Antiproliferative activity against human PM8910 cells after 72 hrs by MTS assay; assay type: functional, cell-based; settings: PM8910, 72 h; outline: as §2
# [29] = test system: A549; assay: Antiproliferative activity against human A549 cells at 10 uM after 72 hrs by MTS assay; assay type: functional
# [30] = Antiproliferative activity against human Bel7402 cells after 72 hrs by MTS assay; assay type: functional, cell-based; settings: Bel-7402, 72 h; outline: as §2
# [31] = Cell cycle arrest at G1 phase in human SGC7901 cells at 3 to 6 uM after 24 hrs by flow cytometry; assay type: functional, cell-based; settings: SGC-7901; outline: as §4
# [32] = target: Epidermal growth factor receptor (Homo sapiens) (UniProt P00533); assay: Inhibition of recombinant EGFR (unknown origin) at 1 uM after 1 hr by microfluidic assay; outline: as §1
# [33] = target: T1, Mast/stem cell growth factor receptor Kit; assay: Inhibition of recombinant c-Kit (unknown origin) at 1 uM after 1 hr by microfluidic assay; outline: as §1
# [34] = target: Vascular endothelial growth factor receptor 2 (Homo sapiens) (UniProt P35968); assay: Inhibition of recombinant KDR (unknown origin) at 0.1 uM after 1 hr by microfluidic assay; outline: as §1
# [35] = Antiproliferative activity against human H460 cells at 10 uM after 72 hrs by MTS assay; assay type: functional, NCI-H460
# [36] = target: T3, Serine/threonine-protein kinase Sgk1 (Homo sapiens); assay: Inhibition of recombinant SGK1 (unknown origin) at 0.1 uM after 1 hr by microfluidic assay; outline: as §1
# [37] = Antiproliferative activity against human SKBR3 cells at 10 uM after 72 hrs by MTS assay; assay type: functional, SK-BR-3; outline: as §3
# [38] = target: Epidermal growth factor receptor (Homo sapiens) (UniProt P00533); assay: Inhibition of recombinant EGFR (unknown origin) at 10 uM after 1 hr by microfluidic assay; outline: as §1
# [39] = test system: A549; assay: Cell cycle arrest at G1 phase in human A549 cells at 3 to 6 uM after 24 hrs by flow cytometry; assay type: functional, cell-based; outline: as §4
# [40] = target: T1, Mast/stem cell growth factor receptor Kit; assay: Inhibition of recombinant c-Kit (unknown origin) after 1 hr by microfluidic assay; outline: as §1
# [41] = Antiproliferative activity against human PM8910 cells at 10 uM after 72 hrs by MTS assay; assay type: functional
# [42] = Antiproliferative activity against human HCC827 cells after 72 hrs by MTS assay; assay type: functional, cell-based; settings: HCC827, 72 h; outline: as §2
# [43] = Cell cycle arrest at G1 phase in human PM8910 cells at 5 to 10 uM after 24 hrs by flow cytometry; assay type: functional, cell-based; outline: as §4
# [44] = Cell cycle arrest in human SGC7901 cells assessed as reduction of cells in S phase at 5 to 10 uM after 24 hrs by flow cytometry; assay type: functional, cell-based; settings: SGC-7901; outline: as §4
# [45] = Cell cycle arrest in human PM8910 cells assessed as reduction of cells in S phase at 5 to 10 uM after 24 hrs by flow cytometry; assay type: functional, cell-based; outline: as §4
# [46] = test system: A549; assay: Cell cycle arrest at G1 phase in human A549 cells at 5 to 10 uM after 24 hrs by flow cytometry; assay type: functional, cell-based; outline: as §4
# [47] = Cell cycle arrest at G1 phase in human SGC7901 cells at 5 to 10 uM after 24 hrs by flow cytometry; assay type: functional, cell-based; settings: SGC-7901; outline: as §4
# [48] = test system: A549; assay: Cell cycle arrest in human A549 cells assessed as reduction of cells in S phase at 5 to 10 uM after 24 hrs by flow cytometry; assay type: functional, cell-based; outline: as §4
# T1 sequence (P10721 whole entry): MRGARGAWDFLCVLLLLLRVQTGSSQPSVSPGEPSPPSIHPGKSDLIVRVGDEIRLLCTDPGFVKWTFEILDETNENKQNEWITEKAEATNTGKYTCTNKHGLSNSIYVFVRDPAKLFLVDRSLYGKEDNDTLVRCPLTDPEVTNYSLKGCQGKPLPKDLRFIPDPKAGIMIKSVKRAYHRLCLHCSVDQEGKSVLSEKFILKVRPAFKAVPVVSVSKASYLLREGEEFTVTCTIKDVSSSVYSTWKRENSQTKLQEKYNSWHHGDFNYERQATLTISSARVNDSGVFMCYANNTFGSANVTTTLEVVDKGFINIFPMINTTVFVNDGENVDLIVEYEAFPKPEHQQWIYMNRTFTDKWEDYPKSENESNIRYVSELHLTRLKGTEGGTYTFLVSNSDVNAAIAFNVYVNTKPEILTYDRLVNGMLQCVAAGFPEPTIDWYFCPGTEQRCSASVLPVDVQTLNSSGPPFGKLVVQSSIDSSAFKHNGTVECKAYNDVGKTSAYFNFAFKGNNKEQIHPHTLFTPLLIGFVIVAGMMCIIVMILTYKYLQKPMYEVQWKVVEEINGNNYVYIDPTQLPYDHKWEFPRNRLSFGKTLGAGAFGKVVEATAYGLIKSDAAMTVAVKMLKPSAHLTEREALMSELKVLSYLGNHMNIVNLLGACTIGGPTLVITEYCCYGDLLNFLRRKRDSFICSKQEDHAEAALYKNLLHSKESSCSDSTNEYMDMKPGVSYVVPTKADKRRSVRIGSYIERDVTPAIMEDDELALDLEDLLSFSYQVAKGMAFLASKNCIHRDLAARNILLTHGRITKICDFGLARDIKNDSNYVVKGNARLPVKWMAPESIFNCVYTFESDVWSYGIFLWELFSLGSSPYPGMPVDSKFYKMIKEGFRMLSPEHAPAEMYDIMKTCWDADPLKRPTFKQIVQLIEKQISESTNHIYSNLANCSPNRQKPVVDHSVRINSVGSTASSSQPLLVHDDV
smiles,measurement,setting,value
O=C1Nc2ccccc2/C1=C/c1ccc(N2CCN(C(=O)CCCl)CC2)cc1,inhibition,[1],31.9%
same,inhibition,[2],13.6%
same,inhibition,[3],53.5%
same,inhibition,[4],46.7%
same,inhibition,[5],62.6%
same,Activity,[6],60.98%
same,IC50,[7],> 30 µM
same,Activity,[8],56.47%
same,IC50,[9],3.04 µM
same,IC50,[10],2.85 µM
same,Activity,[11],20.43%
same,inhibition,[12],19.1%
same,Activity,[13],Active
same,inhibition,[14],76%
same,Activity,[15],67.22%
same,Activity,[16],Active
same,Activity,[17],49.21%
same,IC50,[18],587 nM
same,inhibition,[19],88.3%
same,Activity,[20],Active
same,inhibition,[21],11.8%
same,inhibition,[22],57.6%
same,inhibition,[23],42.4%
same,IC50,[24],20.1 µM
same,inhibition,[25],14.7%
same,Activity,[26],Active
same,inhibition,[27],14.4%
same,IC50,[28],2.76 µM
same,Activity,[29],54.9%
same,IC50,[30],3.39 µM
same,Activity,[31],Active
same,inhibition,[32],20%
same,inhibition,[33],56.4%
same,inhibition,[34],6%
same,Activity,[35],66.63%
same,inhibition,[36],3.56%
same,Activity,[37],26.45%
same,inhibition,[38],24.3%
same,Activity,[39],Active
same,IC50,[40],71 nM
same,Activity,[41],59.46%
same,IC50,[42],12.7 µM
C=CC(=O)N1CCN(c2ccc(/C=C3\C(=O)Nc4ccccc43)cc2)CC1,inhibition,[1],19.1%
same,inhibition,[2],0.4%
same,inhibition,[3],41.6%
same,inhibition,[4],26.2%
same,inhibition,[5],30.6%
same,Activity,[6],55.46%
same,IC50,[7],28.8 µM
same,Activity,[8],57.19%
same,IC50,[9],10.1 µM
same,IC50,[10],9.75 µM
same,Activity,[11],31.7%
same,inhibition,[12],14.9%
same,inhibition,[14],61.8%
same,Activity,[43],Active
same,Activity,[15],60.01%
same,Activity,[44],Active
same,Activity,[17],55.06%
same,IC50,[18],2200 nM
same,inhibition,[19],93.5%
same,inhibition,[21],38.3%
same,inhibition,[22],88.2%
same,Activity,[45],Active
same,inhibition,[23],90.7%
same,IC50,[24],11.5 µM
same,inhibition,[25],7.2%
same,inhibition,[27],4.5%
same,IC50,[28],6.74 µM
same,Activity,[29],50.28%
same,IC50,[30],7.68 µM
same,inhibition,[32],30.1%
same,inhibition,[33],55.3%
same,inhibition,[34],13.4%
same,Activity,[35],71.31%
same,inhibition,[36],2.2%
same,Activity,[37],27.99%
same,inhibition,[38],75.4%
same,IC50,[40],128 nM
same,Activity,[46],Active
same,Activity,[47],Active
same,Activity,[48],Active
same,Activity,[41],59.52%
same,IC50,[42],7 µM
